Results on 16 compounds are retold here after PubChem BioAssay.

Activity calls are given as the source filed them.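 The calls were made as follows, unless noted: active = Her2 level under about 52% in both replicate screens, with viability over 70% of control (limit read from the data); inconclusive = Her2 under the limit in one screen only, or viability under 70%; inactive = Her2 level above the set limit.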

One may read the viability as a read-out of living cells in per cent, often relative to untreated cells. What is called inhibition is the relative decrease from the control value, in per cent.

The nature of assay [1]: Her2 expression decrease, cell viability multiplex – SKBR3 breast tumor cells, AlphaScreen, ATP viability, primary screen (AID 461).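 As to Her2 level: lower value means less Her2 protein in the cells.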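 As to viability: percent of carrier control wells set as 100% viability.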 The note with it: SKBR3 Her2 protein level, 18-24 h, measured here: SKBR3 viability, ATP luminescence, at 10 µM. For orientation: Bead proximity is the source of the signal in Alpha formats.
Assay [2] concerns the target Receptor tyrosine-protein kinase erbB-2 (Homo sapiens) (UniProt P04626). The assay is described as above. To be noted: 18-24 h, at 10 µM, stronger effect = lower value.
The nature of assay [3]: reduced viability of SK-BR-3 breast cancer cells – cell-based, 24 h, human, pilot screen (AID 572;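 active = viability at or below 10% of carrier control in both of two separate runs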;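 also: compound exposure lasted between 18 and 24 h rather than exactly 24 h; 100% = carrier-treated control wells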). To be noted: SK-BR-3 viability, CellTiter-Glo luminescence, at 10 µM, stronger effect = lower value. A general note: In ATP-based viability assays light output follows the ATP content of the culture.
The nature of assay [4]: HUVEC growth inhibition – cell-based, human, primary screen (AID 575;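 active = viability at or below 30% in both replicate assays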;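 also: 100% = median of untreated cell wells with 0.1% DMSO on each plate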). To be noted: HUVEC proliferation, CellTiter-Glo luminescence, 72 h; at 10 µM; stronger effect = lower value. A digest of the protocol:
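System: primary human umbilical vein endothelial cells; Quantity: 1250 endothelial cells in each well; Buffer or medium: supplemented EBM, 2% fetal bovine serum; Doses: one dose, 10 µM final, 0.1% DMSO; Incubation: 72 h compound incubation; Technique: ATP-based CellTiter-Glo luminescent read; Evaluation: percent of median DMSO-control luminescence; Controls: vehicle and MePR control wells.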

Assay [5] is described as follows: H69AR cell proliferation blockers – human, duplicate replicates, primary screen (AID 580;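 active = viability at or under a set limit in both replicates, limit being median viability minus 3 SD, cut at about 48% in these data, passing the limit was not always enough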;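 also: 100% = mean luminescence of untreated wells and 0% = no signal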). The note with it: H69AR lung tumor cells viability, ATP luminescence, 72 h; at 10 µM; stronger effect = lower value.
Assay [6] can be described thus: MRP1 drug-resistance reversers in H69AR cells – cell-based, doxorubicin co-treatment, pilot screen (AID 601;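 active = viability loss from added drug above about 55%, and viability with drug at most 40%, in both replicates, limit read from the data, passing the limit was not always enough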). The note with it: CellTiter-Glo, 72 h, at 10 µM; for differential viability (reversal): stronger effect = higher value.
The nature of assay [7]: yeast transport mutant growth inhibition pilot in 384-well plates, post-Golgi transport modulator project (AID 636; in the data active = inhibition above about 31%). To be noted: absorbance 615 nm, about 18 h, stronger effect = higher value.
The nature of assay [8]: growth suppression of yeast trafficking mutant, preliminary HTS, modulators of trafficking downstream of Golgi apparatus project, 1536-format plate, OD 615 nm (AID 637; in the data active = inhibition above about 30%). The note with it: yeast transport mutant growth, absorbance 615 nm, 18 h; stronger effect = higher value.
Where [9] appears, read: H69AR cells + 2 uM doxorubicin, measured here: viability with 2 uM doxorubicin, stronger effect = lower value.
Setting [10] is: H69AR cells, compound alone cytotoxicity.

Sequence of Receptor tyrosine-protein kinase erbB-2 (Homo sapiens) (P04626 whole entry, looked up): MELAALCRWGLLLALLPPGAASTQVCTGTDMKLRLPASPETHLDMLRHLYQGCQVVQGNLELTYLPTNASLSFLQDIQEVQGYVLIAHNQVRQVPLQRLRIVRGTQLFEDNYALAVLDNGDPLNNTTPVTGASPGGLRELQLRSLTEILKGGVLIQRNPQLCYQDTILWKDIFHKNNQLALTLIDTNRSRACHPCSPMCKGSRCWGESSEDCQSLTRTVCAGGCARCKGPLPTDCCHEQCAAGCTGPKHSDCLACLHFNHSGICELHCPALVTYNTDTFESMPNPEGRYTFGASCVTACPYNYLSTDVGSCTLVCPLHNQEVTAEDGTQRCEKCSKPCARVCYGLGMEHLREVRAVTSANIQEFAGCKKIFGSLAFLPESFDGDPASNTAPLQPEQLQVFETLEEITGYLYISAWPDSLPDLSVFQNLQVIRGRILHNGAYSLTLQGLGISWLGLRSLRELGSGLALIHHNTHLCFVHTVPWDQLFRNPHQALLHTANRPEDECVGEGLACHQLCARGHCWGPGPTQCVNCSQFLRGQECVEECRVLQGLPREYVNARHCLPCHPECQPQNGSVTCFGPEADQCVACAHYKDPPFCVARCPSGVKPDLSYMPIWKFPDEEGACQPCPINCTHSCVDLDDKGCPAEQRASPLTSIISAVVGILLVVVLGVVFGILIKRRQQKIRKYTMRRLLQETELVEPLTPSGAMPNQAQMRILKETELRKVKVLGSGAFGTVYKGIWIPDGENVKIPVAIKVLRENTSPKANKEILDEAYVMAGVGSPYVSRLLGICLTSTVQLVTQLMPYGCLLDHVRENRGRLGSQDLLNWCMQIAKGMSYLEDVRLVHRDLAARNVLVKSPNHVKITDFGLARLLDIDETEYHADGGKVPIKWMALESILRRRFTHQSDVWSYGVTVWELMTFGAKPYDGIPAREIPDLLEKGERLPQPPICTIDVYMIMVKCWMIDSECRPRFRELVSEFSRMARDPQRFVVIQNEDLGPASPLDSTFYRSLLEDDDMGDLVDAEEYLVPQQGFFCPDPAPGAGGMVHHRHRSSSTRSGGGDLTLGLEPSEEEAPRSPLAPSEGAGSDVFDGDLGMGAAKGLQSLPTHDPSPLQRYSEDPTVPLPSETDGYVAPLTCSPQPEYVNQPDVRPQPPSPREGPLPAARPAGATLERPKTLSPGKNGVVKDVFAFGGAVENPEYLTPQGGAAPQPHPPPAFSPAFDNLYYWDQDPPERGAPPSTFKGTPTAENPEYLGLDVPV

As for `COc1cccc2cc(C(=O)C3=C(O)C(=O)N(CCCN4CCOCC4)C3c3ccncc3)oc12` (stereo not given), the viability in assay [1] is 98%; in assay [3] it was 98% (inactive); in assay [4] it was 110% (inactive); in assay [5] it was 96.8% (inactive); in assay [6] (setting [9]), 99.6%; in assay [6] (setting [10]) it was 96.8%. The Her2 level in assay [2] is 142% (inactive). The differential viability (reversal) in assay [6] (H69AR cells + 2 uM doxorubicin) is -2.74% (inactive). The values for the inhibition in assay [7] and in assay [8] were -5.19% (inactive) and -5.5% (inactive), respectively.

Regarding `O=C(CN1C(=O)CCSc2ccccc21)Nc1ccc(F)cc1`, the viability in assay [1] was 94%; in assay [3], 94% (inactive); in assay [4], 97.6% (inactive); in assay [5] it was 98.5% (inactive); in assay [6] (setting [9]), 97.5%; in assay [6] (setting [10]), 98.5%. The Her2 level in assay [2] is 112% (inactive). The differential viability (reversal) in assay [6] (H69AR cells + 2 uM doxorubicin) was 1.06% (inactive). Besides, the inhibition in assay [7] was 3.29% (inactive); in assay [8] it was 0.16% (inactive).

Turning to `COc1ccc(NC(=O)CSC2=C(C#N)C(c3ccco3)C3=C(CCCC3=O)N2)c(OC)c1` (stereo not given), the viability in assay [1] was 108%; in assay [3] it was 108% (inactive); in assay [4], 86.6% (inactive); in assay [5], 73% (inactive); in assay [6] (setting [9]) it was 68.8%; in assay [6] (setting [10]), 73%. The Her2 level in assay [2] is 93% (inactive). Further, the differential viability (reversal) in assay [6] (H69AR cells + 2 uM doxorubicin) is 4.23% (inactive). Besides, the inhibition in assay [7] was -2.11% (inactive); in assay [8], 0.65% (inactive).

Regarding `CCC(C(=O)OCC(=O)Nc1c(C)n(C)n(-c2ccccc2)c1=O)c1ccccc1` (stereo not given), the viability in assay [1] was 109%; in assay [3], 109% (inactive); in assay [4], 117% (inactive); in assay [5] it was 87.7% (inactive); in assay [6] (setting [9]), 81.1%; in assay [6] (setting [10]) it was 87.7%. The Her2 level in assay [2] is 83% (inactive). Also, the differential viability (reversal) in assay [6] (H69AR cells + 2 uM doxorubicin) was 6.61% (inactive). In addition, the values for the inhibition in assay [7] and in assay [8] were -4.66% (inactive) and -4.76% (inactive), respectively.

Regarding `COc1cc(C(c2sc3nc(C)nn3c2O)N2CC(C)CC(C)C2)cc(OC)c1OC` (stereo not given), the viability was 78% in assay [1]; 78% (inactive) in assay [3]; 98.8% (inactive) in assay [4]; 103% (inactive) in assay [5]; 103% in assay [6] (setting [9]); 103% in assay [6] (setting [10]). Also, the Her2 level in assay [2] was 98.5% (inactive). For the same compound, the differential viability (reversal) in assay [6] (H69AR cells + 2 uM doxorubicin) is 0.2% (inactive). In addition, the figures for the inhibition in assay [7] and in assay [8] were 0.9% (inactive) and 0.17% (inactive), respectively.

Turning to `CC(C)Cn1c(CN2CCN(c3ccccc3F)CC2)nc2c1c(=O)[nH]c(=O)n2C`, the viability in assay [1] was 93%; in assay [3] it was 93% (inactive); in assay [4] it was 72.9% (inactive); in assay [5], 93% (inactive); in assay [6] (setting [9]), 84.8%; in assay [6] (setting [10]), 93%. For the same compound, the Her2 level in assay [2] was 93% (inactive). The differential viability (reversal) in assay [6] (H69AR cells + 2 uM doxorubicin) was 8.27% (inactive). Further, the inhibition was -4.27% (inactive) in assay [7] and -0.66% (inactive) in assay [8].

Regarding `O=c1oc2ccccc2n1CCc1ccccc1`, the viability in assay [1] was 109%; in assay [3], 109% (inactive); in assay [4] it was 84.6% (inactive); in assay [5] it was 93.7% (inactive); in assay [6] (setting [9]), 84.6%; in assay [6] (setting [10]), 93.7%. Besides, the Her2 level in assay [2] was 97.5% (inactive). Moreover, the differential viability (reversal) in assay [6] (H69AR cells + 2 uM doxorubicin) is 9.07% (inactive). Besides, the inhibition was -5.92% (inactive) in assay [7] and 0.98% (inactive) in assay [8].

Turning to `CC1=C(C(=O)OCc2ccccc2)C(c2ccc(C)o2)C2=C(CCCC2=O)N1` (stereo not given), the viability is 72% in assay [1]; 72% (inactive) in assay [3]; 113% (inactive) in assay [4]; 103% (inactive) in assay [5]; 89.1% in assay [6] (setting [9]); 103% in assay [6] (setting [10]). Further, the Her2 level in assay [2] was 88% (inactive). Besides, the differential viability (reversal) in assay [6] (H69AR cells + 2 uM doxorubicin) is 13.5% (inactive). For the same compound, the inhibition in assay [7] is -6.89% (inactive); in assay [8] it was 6.07% (inactive).

With `Cc1cccc(-n2ccnc2SCC(=O)Nc2cc(C)on2)c1`, the viability in assay [1] was 96%; in assay [3] it was 96% (inactive); in assay [4] it was 96.3% (inactive); in assay [5], 99.1% (inactive); in assay [6] (setting [9]) it was 80.4%; in assay [6] (setting [10]) it was 99.1%. Further, the Her2 level in assay [2] was 102% (inactive). The differential viability (reversal) in assay [6] (H69AR cells + 2 uM doxorubicin) is 18.6% (inactive). Also, the inhibition in assay [7] was 0.79% (inactive); in assay [8] it was -4.91% (inactive).

As to `COc1ccc(N(CC(=O)N2c3ccccc3CC2C)S(=O)(=O)c2c(C)noc2C)cc1` (stereo not given), the viability in assay [1] was 88.5%; in assay [3], 88.5% (inactive); in assay [4], 70.3% (inactive); in assay [5], 83% (inactive); in assay [6] (setting [9]), 99.9%; in assay [6] (setting [10]) it was 83%. Besides, the Her2 level in assay [2] is 88.5% (inactive). For the same compound, in assay [6] (H69AR cells + 2 uM doxorubicin), the differential viability (reversal) is -16.9% (inactive). Besides, the inhibition in assay [7] is -4.53% (inactive); in assay [8] it was 1.97% (inactive).

With `Cc1ccc2oc(C(=O)Nc3c(C)n(C)n(-c4ccccc4)c3=O)c(C)c2c1`, the viability in assay [1] was 84.5%; in assay [3], 84.5% (inactive); in assay [4], 97.2% (inactive); in assay [5], 104% (inactive); in assay [6] (setting [9]) it was 83.6%; in assay [6] (setting [10]), 104%. In addition, the Her2 level in assay [2] is 102% (inactive). Further, in assay [6] (H69AR cells + 2 uM doxorubicin), the differential viability (reversal) was 20.3% (inactive). Also, the inhibition is -7.4% (inactive) in assay [7] and -10.3% (inactive) in assay [8].

For `CCOc1ccc(C(=O)N(CN2CCCC2=O)c2ccc(C)cc2)cc1`, the viability in assay [1] is 125%; in assay [3], 125% (inactive); in assay [4], 116% (inactive); in assay [5], 95.1% (inactive); in assay [6] (setting [9]), 87.2%; in assay [6] (setting [10]) it was 95.1%. Also, the Her2 level in assay [2] was 114% (inactive). Also, the differential viability (reversal) in assay [6] (H69AR cells + 2 uM doxorubicin) is 7.87% (inactive). The results for the inhibition in assay [7] and in assay [8] were -6% (inactive) and 1.94% (inactive), respectively.

Turning to `CC(=O)NC(Cc1cc(C)ccc1C)C(=O)N1CCN(C(=O)Nc2ccc(C(C)=O)cc2)CC1` (stereo not given), the viability was 102% in assay [1]; 102% (inactive) in assay [3]; 109% (inactive) in assay [4]; 88.7% (inactive) in assay [5]; 94% in assay [6] (setting [9]); 88.7% in assay [6] (setting [10]). Besides, the Her2 level in assay [2] is 101% (inactive). For the same compound, the differential viability (reversal) in assay [6] (H69AR cells + 2 uM doxorubicin) is -5.32% (inactive). For the same compound, the figures for the inhibition in assay [7] and in assay [8] were -4.62% (inactive) and -11.3% (inactive), respectively.

For `Cc1ccc(C(=O)Nc2nc3c(s2)CCCC3)o1`, the viability is 104% in assay [1]; 104% (inactive) in assay [3]; 60.9% (inactive) in assay [4]; 73.3% (inactive) in assay [5]; 79.1% in assay [6] (setting [9]); 73.3% in assay [6] (setting [10]). Moreover, the Her2 level in assay [2] was 72% (inactive). Besides, in assay [6] (H69AR cells + 2 uM doxorubicin), the differential viability (reversal) is -5.85% (inactive). Also, the inhibition is -1.71% (inactive) in assay [7] and 16.6% (inactive) in assay [8].

Regarding `N#Cc1c(N)c(C(=O)c2ccccc2)n2c1CCCC2`, the viability in assay [1] is 103%; in assay [3], 103% (inactive); in assay [4], 97.7% (inactive); in assay [5], 93.1% (inactive); in assay [6] (setting [9]) it was 99.2%; in assay [6] (setting [10]) it was 93.1%. Also, in assay [2], the Her2 level was 71% (inactive). Further, the differential viability (reversal) in assay [6] (H69AR cells + 2 uM doxorubicin) was -6.13% (inactive). The figures for the inhibition in assay [7] and in assay [8] were -8.92% (inactive) and -0.66% (inactive), respectively.

For `CCC(=O)N1CCc2cc(OC)c(OC)cc2C1COc1ccc(C(=O)OC)cc1` (stereo not given), the viability in assay [1] is 94.5%; in assay [3] it was 94.5% (inactive); in assay [4], 87.2% (inactive); in assay [5], 91.5% (inactive); in assay [6] (setting [9]) it was 93.9%; in assay [6] (setting [10]), 91.5%. For the same compound, in assay [2], the Her2 level is 83% (inactive). The differential viability (reversal) in assay [6] (H69AR cells + 2 uM doxorubicin) is -2.33% (inactive). In addition, the inhibition is -5.33% (inactive) in assay [7] and 1.61% (inactive) in assay [8].
